# The source made the active and inactive calls. No cut-off for these calls is given here.
# Experiments:
# Format in all cases: nucleic-acid assay
# Nucleic Acid [1] = assay: Displacement of ethidium bromide from minor groove region of DNA at 3 uM by […] analysis
# In short: (§1)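 CSI microarray of hairpinned dsDNA probes covering all 9 bp permutations. The array was incubated 1 h with 6 μM EtBr in binding buffer (100mM NaCl, 100mM Tris pH 8.0). Unlabeled ligand (3 μM) was then added to the EtBr solution for a further 1 h to reach equilibrium. Per-feature ratio of displaced to undisplaced EtBr fluorescence, expressed as FD = 1−(1−Rseq)/(1−RMax).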
# Nucleic Acid [2] = assay: Displacement of ethidium bromide from DNA TAGAATA region at 3 uM by […] analysis; in short: as §1
# Nucleic Acid [3] = assay: Displacement of ethidium bromide from DNA TGAATAA region at 3 uM by […] analysis; in short: as §1
# Nucleic Acid [4] = assay: Displacement of ethidium bromide from DNA TATTAGA region at 3 uM by […] analysis; in short: as §1
# Nucleic Acid [5] = assay: Displacement of ethidium bromide from DNA AATA region by […] analysis; in short: as §1
# Nucleic Acid [6] = assay: Displacement of ethidium bromide from DNA AAAA region by […] analysis; in short: as §1
# Nucleic Acid [7] = assay: Displacement of ethidium bromide from DNA ATAA region by […] analysis; in short: as §1
# Nucleic Acid [8] = assay: Displacement of ethidium bromide from DNA TAAA region by […] analysis; in short: as §1
# Nucleic Acid [9] = assay: Displacement of ethidium bromide from DNA ATTA region by […] analysis; in short: as §1
# Nucleic Acid [10] = assay: Displacement of ethidium bromide from DNA AAAT region by […] analysis; in short: as §1
# Nucleic Acid [11] = assay: Displacement of ethidium bromide from DNA ATAT region by […] analysis; in short: as §1
# Nucleic Acid [12] = assay: Displacement of ethidium bromide from DNA TATA region by […] analysis; in short: as §1
# Nucleic Acid [13] = assay: Displacement of ethidium bromide from DNA TTAA region by […] analysis; in short: as §1
# Nucleic Acid [14] = assay: Binding affinity to minor groove region of DNA
structure (smiles),measurement,setting,value
Cn1cc(NC(=O)c2cc(NC(=O)CNC(=N)N)cn2C)cc1C(=O)NCCC(=N)N [NETROPSIN],Activity,Nucleic Acid [1],Active
same,Activity,Nucleic Acid [2],Active
same,Activity,Nucleic Acid [3],Active
same,Activity,Nucleic Acid [4],Active
same,Activity,Nucleic Acid [5],Active
same,Activity,Nucleic Acid [6],Active
same,Activity,Nucleic Acid [7],Active
same,Activity,Nucleic Acid [8],Active
same,Activity,Nucleic Acid [9],Active
same,Activity,Nucleic Acid [10],Active
same,Activity,Nucleic Acid [11],Active
same,Activity,Nucleic Acid [12],Active
same,Activity,Nucleic Acid [13],Active
same,Kd,Nucleic Acid [14],1 nM

# From ChEMBL document CHEMBL1151927, “CSI-FID: high throughput label-free detection of DNA binding molecules” (Bioorg Med Chem Lett, 2009)
